ROMK mod: ROMK potassium channel modulators, primary screen, cell-based, thallium flux, MLSMR library; AID 1918, 2009; B-score at 10 µM; 130,000 compounds, 2% hits; Tet-inducible ROMK, thallium flux fluorescence; actives lie on both sides; ATP-sensitive inward rectifier potassium channel 1 (Homo sapiens), P48048;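 active = signal ratio slope over the read window, or its plate-corrected B-score, at least 3 SD from the plate mean, either direction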;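 note: B-score of the F/F0 ratio slope over 7 to 12 s after thallium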
Target sequence (P48048 whole entry, looked up): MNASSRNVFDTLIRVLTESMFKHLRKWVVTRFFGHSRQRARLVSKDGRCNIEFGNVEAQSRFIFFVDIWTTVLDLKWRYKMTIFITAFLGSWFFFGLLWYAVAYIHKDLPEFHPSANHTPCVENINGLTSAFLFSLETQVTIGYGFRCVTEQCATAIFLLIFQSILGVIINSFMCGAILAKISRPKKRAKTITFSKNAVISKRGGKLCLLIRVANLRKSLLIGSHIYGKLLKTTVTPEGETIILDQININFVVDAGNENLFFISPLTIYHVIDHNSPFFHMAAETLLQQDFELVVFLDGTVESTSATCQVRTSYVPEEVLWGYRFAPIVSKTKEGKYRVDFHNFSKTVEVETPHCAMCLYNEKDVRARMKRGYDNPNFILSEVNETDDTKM
Diaph inh CS: diaphorase inhibitors and chemical oxidizers, primary screen, counter-screen for diaphorase-coupled primary assays, biochemical, uHTS, resorufin fluorescence; diaphorase resazurin-to-resorufin fluorescence, NADH, 16 min; bacterial (C. kluyveri) enzyme, not human; inhibition, % at 20 µM; 190,000 compounds, 0.69% hits;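 active = primary screen inhibition at 20 µM above a set limit, cut at about 50% in these data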;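 note: plate controls were DMSO with full reaction for no effect and wells lacking NADH for full effect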
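Assay system: diaphorase enzyme from Clostridium kluyveri; Input: enzyme working solution with 0.14 U/mL diaphorase; Timing: 16 min at room temperature; Technique: resorufin fluorescence, excitation 544 nm, emission 590 nm; Benchmarks: positive control minus NADH, DMSO neutral control.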
PMI act satM6P: human PMI activators, high substrate, primary screen, biochemical, fluorescence intensity, near-saturating mannose 6-phosphate. Mannose-6-phosphate isomerase (Homo sapiens), P34949. coupled PMI enzyme assay, resazurin fluorescence, 20 min; stronger effect = higher value; 1 = untreated enzyme, 0 = substrate-free blank. activation factor at 20 µM. 190,000 compounds, 0.34% hits;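 active = activation factor of 2 or more at 20 µM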
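Test system: human PMI in coupled enzyme assay; Input: PMI at 15 ng/mL final; Medium: HEPES buffer, pH 7.4; Schedule: 20 min incubation at room temperature; Technique: resorufin fluorescence at Ex 544/Em 590 nm; Compound: 20 µM single dose; Probe or stimulus: Near-saturating mannose-6-phosphate, 1.0 mM.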
G6PDH CS: L. mesenteroides G6PDH inhibitors, counter-screen for G6PDH-coupled screening assays, biochemical, Leuconostoc mesenteroides enzyme | glucose-6-phosphate dehydrogenase [Leuconostoc mesenteroides] | Purified L. mesenteroides G6PDH, diaphorase/resazurin coupled fluorescence, 45 min | inhibition, % at 5 µM | 200,000 compounds, 0.12% hits | AID 1020, 2008; in the data active = inhibition above about 50%
Diaphorase act: compounds boosting diaphorase resazurin reduction – biochemical, uHTS, resorufin fluorescence, counter-screen for diaphorase-coupled primary assays, primary screen | Diaphorase/resazurin coupled assay, 16 min; stronger effect = higher value; 1 = vehicle wells, 0 = NADH-free wells | activation factor at 20 µM | 190,000 compounds, 0.005% hits | AID 1229, 2008;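 active = diaphorase activity raised at least twofold by the compound at 20 µM; inactive = activation factor below 2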
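Assay system: bacterial diaphorase enzyme (C. kluyveri) / Input: enzyme 0.07 U/mL final / Medium: 50 mM HEPES pH 7.4 with 4.542 mM MgCl2, 0.005% Tween 20 / Doses: single compound dose of 20 µM, 1% DMSO final / Incubation: 16 min enzyme reaction, ambient temperature / Signal: fluorescence, excitation 544 nm and emission 590 nm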
PMI act: activators of human PMI, primary screen, biochemical, fluorescence intensity, near-Km mannose 6-phosphate; Mannose-6-phosphate isomerase (Homo sapiens), P34949; purified human PMI, coupled resazurin fluorescence, 20 min; stronger effect = higher value; 1 = vehicle control, 0 substrate-free wells; activation factor at 20 µM; 190,000 compounds, 0.005% hits; AID 1214, 2008;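 active = activation factor of 2 or more at 20 µM, relative to plate controls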
ROMK hit retest: ROMK channel modulator hit retest, confirmation, cell-based, thallium flux, duplicate, resupplied hits; shares compounds with ROMK mod; AID 1917, 2009; normalized thallium flux (F/F0 slope) at 10 µM; fluorescence ratio; stronger effect = lower value; 3,000 compounds, 54% hits;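 active = Flux at 10 µM at least 3 SD below or above vehicle control mean in one or both replicates; inconclusive = no clear call, values can overlap the other calls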
The depositor's hits bear a star; ? = inconclusive; / = no result given. The list is not random: actives were taken first. Their share in the collection is about 2.2%.

SMILES	ROMK mod	Diaph inh CS	PMI act satM6P	G6PDH CS	Diaphorase act	PMI act	ROMK hit retest
N#Cc1cc(-c2ccccc2)nc(Oc2ccccc2)n1	-0.0866	23.8	0.8	12.8	0.8	0.8	/
Cc1ccc(C)c(N(CC(=O)NC(C)(C)C)C(=O)CNC(=O)c2cccs2)c1	-0.468	8.2	0.9	10.4	0.9	0.9	/
O=C(C[n+]1cn(C(F)F)c2ccccc21)c1ccc(OC(F)F)cc1	/	5.1	1.1	3.6	0.9	1.1	/
Cc1ccc(C2(CCNCc3ccc(N(C)C)cc3)CCOC(C(C)C)C2)cc1 (centres undefined)	-1.04	-8.2	1	14.7	1.1	1	/
CC(C)(C)OC(=O)NCCCCCc1nnc(SCC(=O)Nc2cccc(Cl)c2)o1	-4.92*	10.0	1	6.0	0.9	1	0.064*
CC(C)C1CC(CCNCc2ccc(N(C)C)cc2)(c2ccccc2)CCO1 (centres undefined)	/	5.7	1	-0.4	0.9	1	0.0482*
CCNc1ccc(S(=O)(=O)N(C)C)cc1NCC(=O)Nc1ccccc1F	-0.783	18.1	0.9	-3.2	0.8	1	/
CC(C)(C(=O)O)n1cncn1	0.992	13.8	1	6.1	0.9	1.2	/
CC(C)=CCC/C(C)=C/CC(C)(C)CNCCN1CCNCC1	/	-16.6	1	4.1	1.2	1.1	/
COc1ccc(C(=O)N2CCN(c3ccc([N+](=O)[O-])c(NCCc4ccc(OC)c(OC)c4)c3)CC2)cc1	/	15.9	0.9	-0.6	0.8	0.9	0.06*
Fc1cccc(Cl)c1-c1nnc2ccc(C(F)(F)F)cn12	1.87	4.9	1	2.6	1	1	/
CC(=O)c1ccc(OC(=O)CCc2nc3ccccc3s2)cc1	0.137	4.4	1.1	-3.8	1	1.1	/
CCOC(=O)Cc1csc(NC(=O)c2csc3c2CCCC3)n1	/	8.8	1	10.1	0.9	1	0.0699
Cn1cccc1/C=C(/C#N)C(N)=S	0.0169	24.6	0.9	-0.3	0.8	1.1	/
O=C(O)c1ccc(N=NNc2cccc([N+](=O)[O-])c2)cc1	-0.125	7.0	1	-1.7	0.9	1	/
CCn1c(=O)c([N+](=O)[O-])c(NCCN(C)C)c2ccccc21	0.079	40.2	0.8	13.8	0.6	0.7	/
CCC1CCCCN1S(=O)(=O)c1ccc(S(=O)(=O)N(Cc2ccccn2)CC2CCCO2)cc1 (centres undefined)	-2.4	14.7	1.2	-1.3	0.9	1.3	/
COCCC1CCCCN1Cc1cn(-c2ccccc2)nc1-c1ccc2c(c1)OCO2 (centres undefined)	-4.86*	-21.7	1.1	14.7	1.2	1.1	0.0517*
COc1cc(/C=C2/C(=O)NN(c3ccc(Cl)cc3)C2=O)ccc1OC(=O)c1ccco1	-3.3*	17.4	1.2	-0.5	0.8	1.1	0.0708
O=C(c1ccco1)N1CCN(c2ncnc3c2nnn3Cc2ccccc2Cl)CC1	-5.06*	-6.8	1	7.0	1.1	1.1	0.0701
CC(Oc1ccc(C#N)cc1)C(=O)c1ccc(F)c(F)c1 (centres undefined)	-0.493	5.8	1	-1.4	0.9	1	/
Cc1c(Cl)cccc1NC(=S)N(Cc1cccnc1)Cc1ccccc1Cl	-0.265	15.2	1	0.2	0.8	1	/
Cc1ccc(-n2cc(CNC(C)c3cnn(C)c3C)c(-c3ccc(F)cc3)n2)cc1 (centres undefined)	-4.09*	21.5	0.9	15.0	0.8	0.8	0.0542*
CC12CN3CCN(CC(C3)/C1=N\N=C1/C3CN4CCN(C3)CC1(C)C4)C2	0.178	14.2	0.9	5.7	0.9	0.9	/

Screens deposited in PubChem by several laboratories.
